From PubChem
Shn3 inh set2 – reduces Shn3 3'UTR luciferase signal in osteoblasts. Clone20 osteoblast Shn3 3'UTR firefly luciferase, 24 h. inhibition, % at 12.5 µM. actives 0.52% (n = 360,000);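 active means mean inhibition of at least 75% with every replicate also reaching 75%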;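 further: 0% = median of neutral control wells and 100% = pilot-screen positive control compound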
PAX8 inh HTS – PAX8 transcriptional activity inhibition; actives 1.2% (n = 360,000); AID 652154; inhibition, % at 12.6 µM; RMG-I TPO-luciferase reporter, SteadyGlo, 24 h;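 active means mean replicate inhibition at least 60% with every replicate also reaching 60%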;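 further: luciferase light reporting Pax8 driven TPO promoter activity; plate controls were median of neutral control wells for no effect and mitoxantrone controls for full effect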
EBV LMP1 NFkB – Epstein-Barr LMP1 NF-kappaB reporter inhibition | actives 0.69% (n = 350,000) | AID 504558 | LMP1-induced NF-kappaB luciferase reporter cells, luminescence | inhibition, % at 12.5 µM; in the data active means inhibition above about 41%;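 further: 0% = neutral control wells and 100% = reference inhibitor control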
aSyn UTR inh – MLPCN primary screen, SNCA 5' untranslated region; alpha-synuclein 5'UTR reporter, inhibitor activity; inhibition, % (tested at 7.5 µM); actives 0.82% (n = 300,000); AID 1813; in the data active means inhibition above about 60%;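 further: H4 neuroglioblastoma cells stably carrying SNCA 5'UTR luciferase fusion; 0% = DMSO wells and 100% = positive control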
EWS-Fli inh – blocks EWS/Fli oncoprotein-driven transcription. A673 NR0B1-luciferase reporter, viability-normalised. inhibition, % at 12.6 µM. actives 0.67% (n = 350,000);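 active means mean inhibition of at least 50% after viability correction, with every replicate also passing that limit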;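 further: firefly luciferase signal divided by Alamar Blue viability fluorescence both relative to DMSO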
FN deposition inh – fibronectin deposition inhibition. AH1F fibroblasts, Alexa488-fibronectin deposition fluorescence, overnight. inhibition, % at 12.6 µM. actives 0.086% (n = 350,000);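 active means mean inhibition across replicates of 30% or more, regardless of how many single replicates reach that level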;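 further: positive control wells lacked labelled fibronectin entirely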
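Assay system: AH1F fibroblasts / Quantity: 10000 cells per well / Medium: DMEM plus 2% serum, read in PBS / Reagent: labelled fibronectin 24 nM / Dosing: single dose, pinned / Times: 1 h cell attachment, overnight exposure to compound and label / Signal: fluorescence, ex 485 nm, em 525 nm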
Active calls of the source: *; ? = inconclusive; . = not tested or not shown. In the library only some 2.1% were active in any assay of this set; here they are far more common.

SMILES	Shn3 inh set2	PAX8 inh HTS	EBV LMP1 NFkB	aSyn UTR inh	EWS-Fli inh	FN deposition inh
CCN1[C@@H]2Cn3c(ccc(-c4ccccc4OC)c3=O)[C@H]1[C@@H](C(=O)N1CCOCC1)[C@@H]2CO	.	.	.	.	-6	.
CC1(C)Nc2ccccc2C(=O)N1c1ccccc1	-19	-88	62*	-55	-36	1
CCC(C)N1C(=O)CCC1C(=O)N1CCN(c2ccc(F)cc2)CC1 (stereo unspecified)	-2	.	64*	26	.	7
CCNc1ccc(Br)cc(C(=O)/C=C/c2c(Cl)cccc2Cl)c1=O	57	.	61*	-133	.	.
Cc1ccc(-c2nc(-c3ccccc3)no2)c(Cl)c1	44	-12	40	95*	84*	9
c1ccc2c(C3=NNC(=NC4CC4)SC3)c[nH]c2c1	10	-22	40	40	.	-9
COc1ccc(-c2csc(N(CCCN(C)C)C(=O)c3ccccc3F)n2)cc1	14	63*	-21	-3	18	4
O=C(O)c1cccc(COc2ccc3c(c2)CCC3)c1	77	108*	85*	81*	88*	0
CCC(=O)N(C)C[C@H]1Oc2cc(-c3cccc(F)c3)ccc2S(=O)(=O)N([C@@H](C)CO)C[C@@H]1C	.	.	.	.	4	.
CC(NC(=O)CCc1nnc(-c2ccc(-c3ccccc3)cc2)o1)c1nccs1 (stereo unspecified)	50	-30	10	89*	41	-4
CCCC(=O)NC(c1ccc(OC)c(OC)c1)c1cc(Cl)c2cccnc2c1O (stereo unspecified)	88*	20	32	50	10	-7
C[C@@H]1CN([C@H](C)CO)C(=O)c2cc(NC(=O)Nc3ccccc3)ccc2O[C@H]1CN(C)Cc1ccccc1	.	-15	.	.	12	-2
COc1ccc(NC(=O)Nc2ccc3c(c2)C(=O)N([C@@H](C)CO)C[C@H](C)[C@@H](CN(C)Cc2ccc(C(=O)O)cc2)OCCCC[C@@H](C)O3)cc1	.	-1	.	.	-13	.
COc1ccc(Br)cc1S(=O)(=O)NNC(=O)c1c(C)nc2ccccn12	12	11	7	18	7	5
CO[C@H]1CN(C)C(=O)c2cc(NS(=O)(=O)c3cn(C)cn3)ccc2OC[C@H](C)N(C)C[C@@H]1C	.	6	.	.	0	-21
COc1ccc(C(CCNC(C)c2ccccc2)c2ccc(F)cc2)cc1 (stereo unspecified)	75	81*	-8	4	.	13
c1nc(CCO[C@H]2CCCCO2)cc2cc3c(cc12)OCO3	18	5	39	.	75*	-2
CO[C@@H]1CC[C@@H]2CCN(C)C(=O)C[C@H](c3ccccc3)CN(C)C(=O)c3cccc(C#N)c3OC[C@@H]1O2	.	4	.	.	5	-1
C=CCN1C(=O)[C@]2(O[C@H](CCn3cc(CCO)nn3)[C@@H]([Si](C)(C)c3ccc(OC)cc3)[C@@H]2C)c2cc(N3C(=O)c4cccc5cccc3c45)ccc21	.	97*	.	.	36	.
C[C@@H]1CN([C@H](C)CO)C(=O)c2cc(NS(=O)(=O)c3ccc(Cl)cc3)ccc2O[C@@H](C)CCCCO[C@@H]1CN(C)S(=O)(=O)c1ccc(Cl)cc1	.	43	.	.	-14	-2
Cc1cc(C)c(C)c(S(=O)(=O)N2CCN(c3ccccn3)CC2)c1C	4	14	-6	7	-6	9
COc1ccc(NC(=O)N(C)C[C@@H]2Oc3ccc(NC(=O)Cc4cn(C)c5ccccc45)cc3CC(=O)N([C@H](C)CO)C[C@H]2C)cc1	.	-3	.	.	-4	.
CC(=O)Nc1ccc(CNc2nc(NC(C)C)nc3cc(-c4ccccc4)sc23)cc1	23	73*	.	.	60*	9
COC(=O)CCSc1cc(NCCOC(C)=O)c([N+](=O)[O-])c2nonc12	-28	16	14	1	.	-4
COC(=O)C[C@@H]1CC[C@H]2[C@H](COc3ccc(NC(=O)C4CCOCC4)cc3C(=O)N2C)O1	.	-8	.	.	5	1
SMILES	Shn3 inh set2	PAX8 inh HTS	EBV LMP1 NFkB	aSyn UTR inh	EWS-Fli inh	FN deposition inh
COc1ccc(NC(=O)c2ccc([N+](=O)[O-])o2)cc1	9	76*	-29	-320	-27	-6
CCCN1C(=O)/C(=C/c2ccc(C)s2)SC1=Nc1ccc(OC)cc1	20	.	-9	15	.	.
COc1ccc(S(=O)(=O)Nc2ccc3c(c2)C(=O)N([C@@H](C)CO)C[C@H](C)[C@@H](CN(C)C(=O)Nc2ccc(C(F)(F)F)cc2)OCCCC[C@H](C)O3)cc1	.	65*	.	.	10	-8
Cc1ccccc1Cn1c(=N)n(CC(O)c2ccco2)c2ccccc21 (stereo unspecified)	1	.	6	6	.	.
CN1CCN(C(=O)C[C@H]2CC[C@@H]3[C@H](COC[C@@H](O)CN3Cc3ccc(Oc4ccccc4)cc3)O2)CC1	.	8	.	.	22	7
Cc1ccc(S(=O)(=O)N(C)C[C@@H]2OCCCC[C@H](C)Oc3ccc(N(C)C)cc3C(=O)N([C@@H](C)CO)C[C@@H]2C)cc1	.	73*	.	.	-4	-6
CN1C(=O)c2cc(NC(=O)C3CCOCC3)ccc2OC[C@@H]2O[C@@H](CC(=O)NC3CCCC3)CC[C@H]21	.	-13	.	.	4	12
NC1=C(Br)C(=O)c2ncccc2C1=O	97*	131*	70*	.	20	9
C[C@H](CO)N1C[C@H](C)[C@@H](CN(C)S(=O)(=O)c2ccc(Cl)cc2)OCCCC[C@H](C)Oc2ccc(NC(=O)Nc3ccc(F)cc3)cc2C1=O	.	46	.	.	23	-14
O=C1C(Cl)=C(NCCN2CCCCC2)C(=O)c2ccccc21	95*	.	13	?	.	.
Cc1ccc(C(=O)N/N=C/c2c(O)ccc3ccccc23)cn1	94*	41	65*	62*	14	13
CN(C)CCCN(C(=O)COc1ccc(Cl)cc1)c1nc2cc3c(cc2s1)OCCO3	-4	-54	-8	-9	-24	0
Cc1ccc(S(=O)(=O)N(C)C[C@@H]2Oc3ccc(NC(=O)NC4CCCCC4)cc3C(=O)N([C@H](C)CO)C[C@@H]2C)cc1	.	17	.	.	11	.
O=C(C[C@@H]1CC[C@H](NC(=O)Nc2cc(F)ccc2F)[C@H](CO)O1)Nc1ccccc1	.	.	.	.	8	.
CCOc1ccc2[nH]c(C(=O)N/N=C/c3ccccc3OC)cc2c1	-17	3	-24	-116	40	11
